Experimental data as given in the RNAGym collection of RNA variant scans (doi:10.1126/science.aae0568).
Variants at the floor of the assay were thinned out.

B1: tRNA (parent)
chain: GUUCCGUUGGCGUAAUGGUAACGCGUCUCCCUCCUAAGGAGAAGACUGCGGGUUCGAGUCCCGUACGGAACG

Variants of: B1
Test: yeast fitness relative to wild type (ratio to wild type); higher = fitter; tRNA-Arg(CCU), competitive growth, 37 C, YPD
How it was run: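 Start and end populations of a pooled competition were compared by 100-nucleotide paired-end sequencing of gene amplicons. The Saccharomyces cerevisiae strains carried tRNA-Arg(CCU) gene variants at the native genomic locus, synthesised with a 3% per-site mutation rate at 69 sites, and competed in YPD at 37°C for 24 hours in six parallel replicates. Darwinian fitness relative to wild type was based on the change in genotype frequencies. Genotypes required ≥ 100 starting reads, and estimates < 0.5 were set to 0.5.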

Going from C11A A20C C24U C55G to G10U G17A C29G C55G C60U, the yeast fitness falls from 0.617 to no more than 0.5.

Going from G10C U13C G18C C27U C33G A37G C55U U64A G68C A70U to G10C G23C G48A G52A U53C C61A, the yeast fitness rises from no more than 0.5 to 0.52.

First: G10C C33G A40U
Second: C11A A15G C34G G52C C61U
The yeast fitness of the first is higher: 0.579 for the first, no more than 0.5 for the second.

C11A A15C U54C C66G and C11A C24U G56A G67C A70G cannot be ordered by yeast fitness: no more than 0.5 for the first, no more than 0.5 for the second.

Compared with G10C C34G A40G, C11A C22U G44C C60U A69G is higher in yeast fitness: no more than 0.5 for the first, 0.597 for the second.

Going from C11A A40G to C11A C24U C31U C61U G67A, the yeast fitness falls from 0.602 to no more than 0.5.

Compared with G10C C34A A40G, C11A A42U is higher in yeast fitness: 0.631 for the first, 0.724 for the second.

C11A A21C G51C U59G and G10C G44C G51C cannot be ordered by yeast fitness: no more than 0.5 for the first, no more than 0.5 for the second.

G10C C55A C61U A65C G68A and G10C G48A U54A cannot be ordered by yeast fitness: no more than 0.5 for the first, no more than 0.5 for the second.

First: C11A A36C G56C
Second: C11A A21C C55U
The yeast fitness of the first is higher: 0.614 for the first, no more than 0.5 for the second.

C11A C24U C31U G67A and G10C C33U A36G A43G cannot be ordered by yeast fitness: no more than 0.5 for the first, no more than 0.5 for the second.

First: C11A C22G C33U C34A G41A A65G
Second: G10C G18C C24U C66U
The yeast fitness of the first is higher: 0.527 for the first, no more than 0.5 for the second.

Compared with G10C C31A, C11A A21C C31A C55G is lower in yeast fitness: 0.577 for the first, no more than 0.5 for the second.

Going from C11A A15G C61U A65U to C11A A43U C46U U47G, the yeast fitness rises from no more than 0.5 to 0.565.

G10C C31U U35G and C11A A21U C27A U35G cannot be ordered by yeast fitness: no more than 0.5 for the first, no more than 0.5 for the second.

Going from G10C C30A to G10C C30G, the yeast fitness falls from 0.815 to 0.507.

Compared with G10C C30U, C11A A21G C34U A37G G52C A57U A69U is lower in yeast fitness: 0.733 for the first, no more than 0.5 for the second.

Compared with G10C U26A C31U, G10C C49U A69C is lower in yeast fitness: 0.578 for the first, 0.575 for the second.

C11A A45U C55U G68U and C11A C22G U53C C66U cannot be ordered by yeast fitness: no more than 0.5 for the first, no more than 0.5 for the second.

C11A A14G C29U A65C and G10C G44C U47C G52A U53C C61U cannot be ordered by yeast fitness: no more than 0.5 for the first, no more than 0.5 for the second.

Going from C11A A20U U32C G68C to G10U G12A A43C A69G, the yeast fitness rises from no more than 0.5 to 0.566.

Going from C11A A43G to G10U G17A C24A C61G, the yeast fitness falls from 0.621 to no more than 0.5.

Compared with C11A A21C A37C A40C A69C, C11A A15G C61U is higher in yeast fitness: no more than 0.5 for the first, 0.528 for the second.

Going from C11A A37G to C11A A37U, the yeast fitness rises from 0.566 to 0.587.

G10C G18A C22U G63A and C11A C27A C29U G58A cannot be ordered by yeast fitness: no more than 0.5 for the first, no more than 0.5 for the second.

Compared with G10C C60A C62A, C11A C24U U32A U35C C55G is lower in yeast fitness: 0.529 for the first, no more than 0.5 for the second.

G10C G12A C33G U47G and G10C U13A A14G A20G C22A C24G C62G cannot be ordered by yeast fitness: no more than 0.5 for the first, no more than 0.5 for the second.

G10C U26C A45G C49U C55G and G10U A14U cannot be ordered by yeast fitness: no more than 0.5 for the first, no more than 0.5 for the second.

First: G10C G44A
Second: G10C U32A A43C C49A
The yeast fitness of the first is higher: 0.699 for the first, no more than 0.5 for the second.

C11A A43G U47C A65C and C11A A43U C46U U47G A70U cannot be ordered by yeast fitness: no more than 0.5 for the first, no more than 0.5 for the second.

C11A A14G C31G C34G and C11A C24G C30G A57U G68U cannot be ordered by yeast fitness: no more than 0.5 for the first, no more than 0.5 for the second.

Compared with G10C C30G C34G A57G C66U, G10C G12C C33U U35G C49G is lower in yeast fitness: 0.523 for the first, no more than 0.5 for the second.

C11A A20G C55U C61A and G10C U53A C66U cannot be ordered by yeast fitness: no more than 0.5 for the first, no more than 0.5 for the second.

G10C U32A A36G and G10C G12U C33U U35G cannot be ordered by yeast fitness: no more than 0.5 for the first, no more than 0.5 for the second.

G10C G50A U59A G67U and G10C U32A G38C U64C cannot be ordered by yeast fitness: no more than 0.5 for the first, no more than 0.5 for the second.

C11A C24G C30G G56A and C11A A21C C31A G58A cannot be ordered by yeast fitness: no more than 0.5 for the first, no more than 0.5 for the second.

First: G10C G23A G52C C62U
Second: G10C C31G A65U
The yeast fitness of the first is higher: 0.55 for the first, no more than 0.5 for the second.

G10C C33A A45C C55U and G10U G17A C24A C62U C66U cannot be ordered by yeast fitness: no more than 0.5 for the first, no more than 0.5 for the second.

G10C U54G and G10C U54A cannot be ordered by yeast fitness: no more than 0.5 for the first, no more than 0.5 for the second.

Going from G10C C46A A69U to G10C C34G A69U A70C, the yeast fitness rises from 0.615 to 0.711.

C11A A20G C62A G67A and G10C G23A U35A A40U A42U C55G cannot be ordered by yeast fitness: no more than 0.5 for the first, no more than 0.5 for the second.

G10C C33G U53C C55U A70G and G10C U32C A42C cannot be ordered by yeast fitness: no more than 0.5 for the first, no more than 0.5 for the second.
